Data from ChEMBL document CHEMBL3120138, “Glucocorticoid receptor modulators informed by crystallography lead to a new rationale for receptor selectivity, function, and implications for structure-based design” (J Med Chem, 2014).
Active and inactive are the calls of the source. No cut-off for these calls is given here.

Legend:
Rattus norvegicus [1] = assay: Antiinflammatory activity in po dosed Lewis rat collagen-induced arthritis model assessed as reduction in ankle diameter administered for 15 days measured during compound dosing; assay type: functional, organism-based
In short: (§1)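 Female Lewis rats received collagen injected at the tail base, and disease developed over 14 d. Responding rats (groups of n = 10) were then dosed orally once daily for the next 15 d. Ankle/paw diameter was measured throughout the live phase and summarised as AUC. Hindpaw histology was scored blind from 0 (normal) to 5 (vehicle-level). Statistics used Student's t test vs vehicle, p < 0.01.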

[2] = Volume of distribution in Sprague-Dawley rat at 3 mg/kg, iv; assay type: ADME, organism-based; parameters: dose 3 mg/kg, route intravenous; conditions: in vivo
In short: (§2)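 Cannulated male Sprague-Dawley rats, fasted overnight, given a single 3 mpk dose at t = 0. The iv vehicle was 20% microemulsion/80% DI water and the po vehicle CMC/tween in DI water. Plasma was analysed for parent compound by LC/MS-MS, and exposure, half-life, Vd, clearance and bioavailability were calculated.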

[3] = Half life in Lewis rat collagen-induced arthritis model at 3 to 30 mg/kg, po after 15 days; assay type: ADME, organism-based; parameters: dose 3-30 mg/kg, route oral; conditions: in vivo
Rattus norvegicus [4] = assay: Antiinflammatory activity in Lewis rat collagen-induced arthritis model assessed as reduction of bone resorption at 30 mg/kg, po administered for 15 days; assay type: functional, organism-based; parameters: dose 30 mg/kg; in short: as §1
[5] = biological target: T1, Glucocorticoid receptor (Homo sapiens) (UniProt P04150); assay: Transactivation of human glucocorticoid receptor expressed in HEK293 cells at 10 uM after 24 hrs by luciferase reporter gene assay relative to control; assay type: cell-based
T1 sequence (whole entry): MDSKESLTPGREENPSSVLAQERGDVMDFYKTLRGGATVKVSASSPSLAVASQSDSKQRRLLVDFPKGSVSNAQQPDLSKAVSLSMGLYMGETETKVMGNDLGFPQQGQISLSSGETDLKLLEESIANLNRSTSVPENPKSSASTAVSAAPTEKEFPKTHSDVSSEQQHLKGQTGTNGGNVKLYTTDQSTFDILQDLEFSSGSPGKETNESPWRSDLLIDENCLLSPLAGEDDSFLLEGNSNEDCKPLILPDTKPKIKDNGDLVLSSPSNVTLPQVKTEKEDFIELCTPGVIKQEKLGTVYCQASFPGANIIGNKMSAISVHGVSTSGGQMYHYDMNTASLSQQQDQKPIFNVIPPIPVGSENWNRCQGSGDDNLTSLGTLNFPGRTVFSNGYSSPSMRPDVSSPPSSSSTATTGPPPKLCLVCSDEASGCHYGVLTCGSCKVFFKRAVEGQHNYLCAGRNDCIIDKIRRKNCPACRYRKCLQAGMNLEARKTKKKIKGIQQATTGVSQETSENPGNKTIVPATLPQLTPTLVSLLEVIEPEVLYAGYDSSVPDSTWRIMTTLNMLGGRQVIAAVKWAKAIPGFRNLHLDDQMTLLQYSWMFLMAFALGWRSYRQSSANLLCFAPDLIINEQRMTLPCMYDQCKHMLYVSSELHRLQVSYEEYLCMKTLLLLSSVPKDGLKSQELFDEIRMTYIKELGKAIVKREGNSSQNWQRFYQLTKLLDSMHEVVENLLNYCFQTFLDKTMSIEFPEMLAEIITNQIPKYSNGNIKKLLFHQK
In short: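 HEK293 cells were transfected in DMEM with 5% charcoal-stripped FBS, using a CMV-hGR plasmid and a luciferase reporter driven by 2×GRE plus the TK promoter. After overnight incubation, cells were replated and exposed to compound for 24 h, then lysed for luciferase readout.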

[6] = AUC in Sprague-Dawley rat at 3 mg/kg, po; assay type: ADME, organism-based; parameters: dose 3 mg/kg, route oral; conditions: plasma; in short: as §2
Rattus norvegicus [7] = assay: Antiinflammatory activity in Lewis rat collagen-induced arthritis model assessed as reduction of cartilage damage at 30 mg/kg, po administered for 15 days; assay type: functional, organism-based; parameters: dose 30 mg/kg; in short: as §1
Rattus norvegicus [8] = assay: Antiinflammatory activity in Lewis rat collagen-induced arthritis model assessed as reduction of pannus at 30 mg/kg, po administered for 15 days; assay type: functional, organism-based; parameters: dose 30 mg/kg; in short: as §1

Vd [2]: 7 L/kg
half-life [3]: 1.4 h
Efficacy [5]: 53%
AUC [6]: 1300 ng·h/mL
SMILES: CC/C(=C1\c2ccccc2OCc2cccc(OC)c21)c1cccc(NS(C)(=O)=O)c1
Activity (Rattus norvegicus [1]): Dose-dependent effect
Activity (Rattus norvegicus [4]): Active
Activity (Rattus norvegicus [7]): Active
Activity (Rattus norvegicus [8]): Active
